High-throughput results (PubChem)
Apaf-1 inh: blocks human Apaf-1 apoptosome activity; O14727; reconstituted apoptosome caspase-3 activity, DEVD-Rh110 fluorescence; inhibition, % at 20 µM; hit rate 0.71% among 330,000; AID 489030; active means inhibition of at least 40% at 20 µM;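 further: plate controls were DMSO wells for no effect and DEVD-CHO caspase inhibitor wells for full effect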
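Assay system – apoptosome proteins · Medium – Hepes buffer, pH 7.5 · Also added – cytochrome c with DEVD-Rh110 · Timing – 30 min compound preincubation, 50 min activation, room temperature · Detection – Rh110 fluorescence, excitation 480 nm, emission 540 nm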
PP5 inh: PP5 (human) phosphatase inhibition | purified PP5c, OMFP substrate fluorescence | P53041 | hit rate 0.18% among 320,000 | inhibition, % at 6.7 µM;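 active means inhibition above the campaign's mean inhibition across all tested compounds plus 3 SD, cut at about 9.5% in these data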;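 further: 0% = DMSO only and 100% = 100 µM cantharidin control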
Fh CTSL1 inh: counter-screen for PFM18AAP inhibitors: inhibitors of F. hepatica cathepsin L1; recombinant F. hepatica cathepsin L1, Z-Leu-Arg-MCA fluorescence; inhibition, % at 5.96 µM; hit rate 0.49% among 300,000; AID 1906;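 active means inhibition above the mean of all tested compounds plus 3 SD, set per screening campaign, cut at about 17% in these data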;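 further: 0% = plate median of test compound wells and 100% = 1 µM Z-Phe-Ala-diazomethylketone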
PAD4 FP inh: inhibitors of human PAD4; recombinant PAD4, RCA probe fluorescence polarization; inhibition, % at 6.36 µM; hit rate 0.41% among 330,000; Q9UM07;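 active means percent inhibition above a cutoff equal to the mean of all tested compounds plus 3 SD, cut at about 15% in these data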;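 further: 0% = PAD4 with RCA probe and DMSO and 100% = probe without PAD4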
Target sequence (Q9UM07 whole entry, looked up): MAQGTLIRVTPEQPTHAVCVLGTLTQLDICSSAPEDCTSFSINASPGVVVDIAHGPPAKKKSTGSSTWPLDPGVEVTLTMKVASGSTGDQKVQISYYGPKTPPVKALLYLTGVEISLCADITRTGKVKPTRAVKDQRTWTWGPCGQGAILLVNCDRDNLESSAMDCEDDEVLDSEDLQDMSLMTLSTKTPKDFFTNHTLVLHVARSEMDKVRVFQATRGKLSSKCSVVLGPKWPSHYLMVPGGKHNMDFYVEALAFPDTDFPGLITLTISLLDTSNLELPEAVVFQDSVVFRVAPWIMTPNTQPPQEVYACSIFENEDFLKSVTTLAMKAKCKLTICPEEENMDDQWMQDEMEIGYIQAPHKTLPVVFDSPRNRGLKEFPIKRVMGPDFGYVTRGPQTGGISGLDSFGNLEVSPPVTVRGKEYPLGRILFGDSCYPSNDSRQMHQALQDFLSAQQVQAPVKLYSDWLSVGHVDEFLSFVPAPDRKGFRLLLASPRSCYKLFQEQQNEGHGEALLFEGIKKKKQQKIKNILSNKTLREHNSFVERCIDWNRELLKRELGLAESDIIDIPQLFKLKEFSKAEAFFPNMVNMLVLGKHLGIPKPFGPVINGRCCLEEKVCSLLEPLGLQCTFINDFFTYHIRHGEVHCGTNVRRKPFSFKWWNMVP
UCH37 DUB inh: inhibitors of human deubiquitinating enzyme UCH37; purified proteasome/UCH37, Ub-AMC cleavage fluorescence; Q9Y5K5; AID 588478; inhibition, % (no concentration beside the values); hit rate 0.33% among 330,000;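 active means mean inhibition over replicate wells above about 20%, limit read from the data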;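 further: 0% = compound-free wells with enzyme and 100% = wells lacking proteasome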
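Test system – human UCH37 enzyme supplied as purified proteasome complex · Incubation – 30 min preincubation with enzyme, 25 min cleavage at room temperature · Detection – AMC fluorescence from Ub-AMC cleavage, excitation 355 nm, emission 460 nm · Benchmarks – no-proteasome wells (full inhibition) and compound-free wells (no inhibition)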
GSTO1 inh: counter-screen for RBBP9 inhibitors: inhibitors of human GSTO1; recombinant GSTO1, activity-based probe fluorescence polarization; P78417; inhibition, % at 5.96 µM; hit rate 1.1% among 300,000;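 active means inhibition above the campaign mean inhibition plus 3 SD, cut at about 35% in these data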;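 further: 0% = GSTO1-1 with DMSO and 100% = wells lacking GSTO1-1 enzyme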
GSTO1 confirm: GSTO1 (human) inhibition, confirmation; shares compounds with GSTO1 inh; recombinant GSTO1, probe fluorescence polarization; inhibition, % at 5.96 µM; hit rate 54% among 2,400;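 active means inhibition above the primary screen's cutoff, its mean inhibition plus 3 SD, cut at about 35% in these data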;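 further: loss of polarization as inhibitors block binding of rhodamine sulfonate ester activity probe; 0% = GSTO1 with DMSO and 100% = wells lacking GSTO1 enzyme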
GSTO1 recomb ABPP: inhibitors of recombinant human GSTO1; shares compounds with GSTO1 inh; gel ABPP SE-Rh probe fluorescence; inhibition, % at 1 µM; hit rate 30% among 130;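 active means inhibition of the enzyme GSTO1 above about 75%, limit read from the data; inactive means inhibition below that limit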
Starred values were filed as active, the others as inactive; i = inactive; / = no result shown. Most compounds without a hit are left out; they make up all but 2% or so of the library.

SMILES | Apaf-1 inh | PP5 inh | Fh CTSL1 inh | PAD4 FP inh | UCH37 DUB inh | GSTO1 inh | GSTO1 confirm | others
Cc1[nH]n(-c2ccccc2)c(=O)c1N=Nc1c(O)cc(S(=O)(=O)N(C)C)c2ccccc12 | 23 | 5 | 4 | -8 | 5 | 47* | 71*
COc1ccc(C(=O)N/N=C/c2ccc3cccc(O)c3n2)cc1 | 6 | -4 | 3 | -26 | / | 41* | 6
C/C(=C\C(=O)c1ccccc1)Nc1ccc(O)cc1 | 10 | 5 | -10 | 50* | 6 | 78* | 8
CC(=NNC(=O)Cc1ccc(O)cc1)c1cccnc1 | / | / | / | / | 1 | / | /
Cc1ccc(S(=O)(=O)NN=Cc2ccc3c(c2)OCO3)cc1 | / | / | / | / | 7 | / | /
COC(=O)c1sc2nc(-c3ccco3)ccc2c1N | 12 | 0 | 9 | 9 | -34 | 48* | 16
COc1ccc(/C=C(\NC(=O)c2ccccc2)C(=O)NCc2ccco2)cc1OC | -5 | -3 | 1 | 3 | 8 | -2 | /
CCOC(=O)C1=C(C)OC(N)=C(C#N)C1c1cc2c(cc1[N+](=O)[O-])OCO2 (configuration not stated) | 17 | -2 | 10 | -11 | -15 | 46* | 17
O=C1c2cccc(Cl)c2C(=O)c2c1cccc2N1CCCC1 | 32 | 4 | -7 | -10 | 7 | 44* | 7
CCC(C)[C@@H](NC(=O)OC(C)(C)C)c1nnc(S(=O)(=O)Cc2cccc(C)c2)o1 (some centres not stated) | / | / | / | / | -1 | / | /
Fc1ccccc1-c1csc(=Nc2cccnc2)n1CC1CCCO1 (configuration not stated) | 9 | 1 | 4 | 1 | 3 | 4 | /
O=C(NN=Cc1ccc(N2CCOCC2)cc1)c1ccccc1OCCOc1ccccc1 | / | / | / | / | -304 | / | /
Cc1ccc(Cl)c(NC(=O)COC(=O)c2ccccc2C(=O)c2ccc(Cl)c([N+](=O)[O-])c2)c1Cl | / | 2 | 5 | 1 | 4 | 49* | 52*
CCNc1ccc(Br)cc(C(=O)/C=C/c2ccc(Cl)cc2Cl)c1=O | 34 | 3 | 4 | -3 | 8 | 43* | 7
O=S1(=O)c2cccc3cccc(c23)N1CCBr | 11 | 3 | 5 | 0 | -34 | 45* | 51*
Cc1cc(C)n(N=Cc2ccc(O)cc2)c(=O)c1C#N | / | / | / | / | 10 | / | /
Cn1c(C(=O)NCCN2CCN(Cc3ccccc3)CC2)cc2c(=O)n(C)c3ccccc3c21 | 12 | -4 | 3 | -3 | -1 | 2 | /
NC(=O)C1(C(N)=O)OC1c1ccc(Cl)c(Cl)c1 (configuration not stated) | -29 | -5 | -2 | -2 | 7 | 66* | 77* | GSTO1 recomb ABPP=30
Cc1ccc(NCN2C(=O)C3C4C=CC(C4)C3C2=O)cc1 (configuration not stated) | 5 | 0 | 1 | 0 | -1 | 3 | /
O=C(OCC(=O)N1CCN(c2ccccc2)CC1)C1=COCCO1 | -1 | 4 | -4 | 4 | 3 | 67* | 34
COc1cc(/C=N/NS(=O)(=O)c2ccc(C(C)(C)C)cc2)cc([N+](=O)[O-])c1O | -2 | 1 | 5 | -1 | / | 50* | 64*
NC(=O)COc1cccc(C=NNC(=O)c2ccc(-n3cccc3)cc2)c1 | / | / | / | / | 4 | / | /
Cc1ccc(C2(C)NC(=O)N(CC(=O)Nc3cc(C)on3)C2=O)cc1 (configuration not stated) | -12 | -1 | -5 | -2 | 1 | 6 | /
CC(=O)c1cccc(Oc2cc(NN3CCCCC3)c([N+](=O)[O-])cc2[N+](=O)[O-])c1 | 18 | 3 | 4 | 6 | 6 | 44* | 29
COc1ccc(NC(=O)CSCc2cc(=O)n3nc(C4CC4)sc3n2)cc1 | 3 | 3 | -1 | 1 | 5 | 38* | 18
SMILES | Apaf-1 inh | PP5 inh | Fh CTSL1 inh | PAD4 FP inh | UCH37 DUB inh | GSTO1 inh | GSTO1 confirm | others
CC(=NNC(=O)c1nnn(-c2nonc2N)c1-c1cccs1)c1cccnc1 | / | / | / | / | 5 | / | /
O=C(O)CCC(=NNC(=O)c1ccccc1)c1cccs1 | / | / | / | / | 4 | / | /
CCOC(=O)C1(C)C=C(Nc2ccc(OC)cc2)C(=O)N1c1ccc(OC)cc1 (configuration not stated) | 3 | -2 | -1 | -4 | -33 | 1 | /
COc1cc(C=NNc2ccccc2[N+](=O)[O-])ccc1OC(=O)c1ccccc1F | / | / | / | / | 10 | / | /
CCOc1ccc(S(=O)(=O)Nc2ccccc2C(=O)NN=Cc2c(OC)ccc3ccccc23)cc1 | / | / | / | / | -9 | / | /
CCc1ccc[n+](-c2nc3ccccc3nc2C(=C=[N-])C#N)c1 | -8 | 2 | 3 | -12 | 3 | 53* | 42*
COc1ccccc1-c1nnc(NC(=O)C(C)SC2=NCCS2)s1 (configuration not stated) | -4 | 2 | 0 | 11 | 2 | 48* | 62*
Cc1ccccc1-n1c(SCC(=O)NN=Cc2sccc2C)nc2ccccc2c1=O | / | / | / | / | 6 | / | /
CCCOc1ccc(Br)cc1C=NO | / | / | / | / | 3 | / | /
Cc1ccc(-c2cc(C(=O)NN=Cc3c[nH]c4ccccc34)n[nH]2)o1 | / | / | / | / | -2 | / | /
O=C(O)c1cc(O)c2c(c1)[C@@H]([C@H]1c3cc(C(=O)O)cc(O)c3C(=O)c3c(O[C@@H]4O[C@H](CO)[C@@H](O)[C@H](O)[C@H]4O)cccc31)c1cccc(OC3O[C@H](CO)[C@@H](O)[C@H](O)[C@H]3O)c1C2=O (some centres not stated) | 95* | 9.8* | 12 | -47 | 31* | 84* | 80*
COc1ccc(CNC(=O)Nc2cccc(Cl)c2)cc1 | -5 | / | / | / | 3 | / | /
O=C1C=C(O)c2c(O)cccc2C1=O | 20 | 0 | 1 | 2 | / | 38* | 32
Cc1ccccc1Nc1cc2ccccc2c(=O)[nH]1 | 96* | 5 | 83* | 59* | 18 | 74* | 45*
O=C(CCl)Nc1ccccc1Sc1ccc(Cl)cc1 | 4 | 2 | 21* | 7 | 4 | 90* | 94*
COc1ccc(C(=O)Nc2ccc(O)c3ccccc23)cc1 | 6 | 5 | 0 | -8 | 10 | 49* | 6
NC(=O)NN=Cc1ccc(-c2ccc([N+](=O)[O-])cc2)o1 | / | / | / | / | 11 | / | /
CCn1c(=O)oc2cc(NC(=O)CCl)ccc21 | -4 | 0 | 7 | 0 | 1 | 88* | 92*
Cc1[nH]n(-c2ccccc2)c(=O)c1C(c1ccc(O)c([N+](=O)[O-])c1)c1c(C)[nH]n(-c2ccccc2)c1=O | 87* | 2 | 3 | 57* | 7 | 59* | 47*
COc1ccc(NC(=O)NCCC2=CCCCC2)cc1 | 1 | 1 | -3 | 0 | 4 | 64* | 10
Cc1cccc(C(=O)Nc2ccc(C(=O)NN=Cc3ccco3)cc2)c1 | / | / | / | / | 7 | / | /
Cc1cccc(CCNS(=O)(=O)c2ccc3c(c2)oc(=O)n3C)c1 | 9 | 1 | -1 | 9 | 1 | 55* | 58*
O=C(C=NO)NCCN1CCCCC1 | / | / | / | / | 0 | / | /
CC(=O)Oc1ccc(OC(C)=O)c(SCCCCCN2CCOCC2)c1 | 2 | 6 | -17 | -7 | 3 | 79* | 6
